Results gathered from unrelated publications.
Values after ≈ are worked out from the molar mass of the structure shown.

Compound | organism | test | test system | setting | endpoint | value
O=c1[nH]c(CCl)nc2scc(-c3ccc(F)cc3)c12 | Trypanosoma brucei | parasite growth, ATP luminescence |  | 48 h | EC50 | 1500 nM
C/C(=N\c1nc(N)nc(/N=C(\C)c2c(O)c3ccccc3oc2=O)n1)c1c(O)c2ccccc2oc1=O | Penicillium verrucosum | microbial growth, broth dilution |  | 48 h | MIC | 7.81 µg/mL
O=c1[nH]c(CCl)nc2scc(-c3ccccc3)c12 | Trypanosoma brucei | parasite growth, ATP luminescence |  | 48 h | EC50 | 1400 nM
C=C[C@]1(C)C[C@@H](OC(=O)CS[C@@H]2C[C@H]3CC[C@@H](C2)N3C)[C@]2(C)[C@H](C)CC[C@]3(CCC(=O)[C@H]32)[C@@H](C)[C@@H]1O | Enterococcus faecium | microbial growth |  | clinical isolate | MIC90 | 128 µg/mL (≈ 247 µM)
CCOC(=O)c1cnc2c([N+](=O)[O-])cc(C(F)(F)F)cc2c1NCCCN1CCOCC1 | Trypanosoma brucei | parasite growth, resazurin |  | 72 h | EC50 | > 10000 nM
C/C(=N\N=C(/C)c1c(O)c2ccccc2oc1=O)c1c(O)c2ccccc2oc1=O | Penicillium verrucosum | microbial growth, broth dilution |  | 48 h | MIC | 62.5 µg/mL
CC1(C)S[C@@H]2[C@H](NC(=O)[C@H](N)c3ccccc3)C(=O)N2[C@H]1C(=O)O | Enterococcus faecium | microbial growth |  | clinical isolate | MIC50 | 128 µg/mL (≈ 366 µM)
c1cc(-c2ccc3ncnc(NC4CCOCC4)c3c2)cc(N2CCOCC2)c1 | Trypanosoma brucei | parasite growth, SYBR Green |  | 48 h | GI50 | 3000 nM
CC(=O)N1CCN(c2ccc(OCC3COC(Cn4ccnc4)(c4ccc(Cl)cc4Cl)O3)cc2)CC1 (stereo not shown) | Candida albicans | microbial growth, broth dilution | 56452 | 48 h | MIC | 2 µM
CC(=O)N1CCN(c2ccc(OCC3COC(Cn4ccnc4)(c4ccc(Cl)cc4Cl)O3)cc2)CC1 (stereo not shown) | Penicillium verrucosum | microbial growth, broth dilution |  | 48 h | MIC | 3.9 µg/mL
CC1(C)S[C@@H]2[C@H](NC(=O)[C@H](N)c3ccccc3)C(=O)N2[C@H]1C(=O)O | Enterococcus faecium | microbial growth, broth dilution | ATCC19434 | 12 h | MIC | 0.5 µg/mL
c1cc(-c2ccc3ncnc(Nc4ncco4)c3c2)nc(N2C[C@H]3C[C@@H]2CO3)n1 | Trypanosoma brucei | parasite growth, SYBR Green |  | 48 h | GI50 | 4700 nM
CCOC(=O)c1cnc2c([N+](=O)[O-])cc(C(F)(F)F)cc2c1NCCc1ccccc1 | Trypanosoma brucei | parasite growth, resazurin |  | 72 h | EC50 | > 10000 nM
c1cc(-c2ccc3ncnc(Nc4ncco4)c3c2)cc(N2C[C@H]3C[C@@H]2CO3)c1 | Trypanosoma brucei | parasite growth, SYBR Green |  | 48 h | GI50 | 2100 nM
O=c1[nH]c(CCl)nc2scc(-c3ccccc3F)c12 | Trypanosoma brucei | parasite growth, ATP luminescence |  | 24 h | EC50 | 1000 nM
C[C@@H]1[C@H](O)[C@@H](C)/C=C/C=C/C=C/C=C/C=C/C=C/C=C/[C@H](O[C@@H]2O[C@H](C)[C@@H](O)[C@H](N)[C@@H]2O)C[C@@H]2O[C@](O)(C[C@@H](O)C[C@@H](O)[C@H](O)CC[C@@H](O)C[C@@H](O)CC(=O)O[C@H]1C)C[C@H](O)[C@H]2C(=O)O | Candida albicans | microbial growth, broth dilution | SP3902 | 48 h | MIC | < 0.25 µM
CN1CCN(c2cccc(-c3ccc4ncnc(Nc5ccc(Cl)c(Cl)c5)c4c3)c2)CC1 | Trypanosoma brucei | parasite growth, SYBR Green |  | 48 h | GI50 | 290 nM
OC(Cn1cncn1)(Cn1cncn1)c1ccc(F)cc1F | Candida albicans | microbial growth, broth dilution | 14936 | 48 h | MIC | 4 µM
c1cc(-c2ccc3ncnc(Nc4ncco4)c3c2)nc(N2CCOCC2)c1 | Trypanosoma brucei | parasite growth, SYBR Green |  | 48 h | GI50 | 190 nM
